ChEMBL document CHEMBL1154052, “Design, synthesis and primary activity evaluation of L-arginine derivatives as amino-peptidase N/CD13 inhibitors” (Bioorg Med Chem, 2009)

How the values were obtained:
[1] = Selectivity ratio of IC50 for MMP2 to IC50 for aminopeptidase N in pig kidney microsome
[2] = target: T1, Aminopeptidase N (Sus scrofa, UniProt P15145); assay: Inhibition of aminopeptidase N in pig kidney microsome by spectrophotometry; type: microsomes
T1 sequence (P15145 whole entry): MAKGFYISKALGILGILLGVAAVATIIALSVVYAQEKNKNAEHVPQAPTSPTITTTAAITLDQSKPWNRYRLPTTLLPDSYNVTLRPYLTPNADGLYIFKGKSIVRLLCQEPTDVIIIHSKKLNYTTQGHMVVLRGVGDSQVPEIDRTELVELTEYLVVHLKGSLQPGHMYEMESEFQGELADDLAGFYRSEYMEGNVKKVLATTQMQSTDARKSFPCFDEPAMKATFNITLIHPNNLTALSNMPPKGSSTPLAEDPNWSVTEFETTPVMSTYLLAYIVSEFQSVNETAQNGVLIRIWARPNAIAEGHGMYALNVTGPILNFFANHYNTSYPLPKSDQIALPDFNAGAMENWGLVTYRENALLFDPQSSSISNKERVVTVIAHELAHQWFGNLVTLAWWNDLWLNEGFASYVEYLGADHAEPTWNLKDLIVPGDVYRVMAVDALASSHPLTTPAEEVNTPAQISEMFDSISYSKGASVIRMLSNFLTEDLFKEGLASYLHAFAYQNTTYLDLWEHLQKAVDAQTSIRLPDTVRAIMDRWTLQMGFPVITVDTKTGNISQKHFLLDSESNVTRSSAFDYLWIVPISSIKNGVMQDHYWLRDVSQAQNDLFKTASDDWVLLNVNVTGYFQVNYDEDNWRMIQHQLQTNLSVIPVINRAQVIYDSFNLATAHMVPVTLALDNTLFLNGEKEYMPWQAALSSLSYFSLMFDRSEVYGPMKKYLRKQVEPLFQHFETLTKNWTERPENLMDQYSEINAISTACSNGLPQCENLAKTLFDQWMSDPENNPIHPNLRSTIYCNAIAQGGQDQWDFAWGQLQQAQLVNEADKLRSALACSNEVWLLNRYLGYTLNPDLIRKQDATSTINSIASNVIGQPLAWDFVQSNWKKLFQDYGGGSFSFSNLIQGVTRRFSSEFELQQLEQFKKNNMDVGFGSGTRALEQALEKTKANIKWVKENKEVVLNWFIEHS
Summary of the method: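 Porcine kidney microsomal aminopeptidase (4 μg/mL final) preincubated with inhibitor for 30 min at room temperature in 50 mM PBS, pH 7.2. Inhibitor solutions made in assay buffer and adjusted to pH 7.5. Substrate L-Leu-p-nitroanilide. IC50 determined.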

[3] = target: 72 kDa type IV collagenase (Homo sapiens, UniProt P08253); assay: Inhibition of MMP2
Summary of the method: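 MMP-2 (gelatinase A) incubated with substrate and inhibitor in 50 mmol/L sodium borate, pH 8.5, 30 min at 37 °C. 0.03% TNBS then added and incubated a further 20 min. Absorbance read at 450 nm.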

72 kDa type IV collagenase, sequence (P08253 whole entry): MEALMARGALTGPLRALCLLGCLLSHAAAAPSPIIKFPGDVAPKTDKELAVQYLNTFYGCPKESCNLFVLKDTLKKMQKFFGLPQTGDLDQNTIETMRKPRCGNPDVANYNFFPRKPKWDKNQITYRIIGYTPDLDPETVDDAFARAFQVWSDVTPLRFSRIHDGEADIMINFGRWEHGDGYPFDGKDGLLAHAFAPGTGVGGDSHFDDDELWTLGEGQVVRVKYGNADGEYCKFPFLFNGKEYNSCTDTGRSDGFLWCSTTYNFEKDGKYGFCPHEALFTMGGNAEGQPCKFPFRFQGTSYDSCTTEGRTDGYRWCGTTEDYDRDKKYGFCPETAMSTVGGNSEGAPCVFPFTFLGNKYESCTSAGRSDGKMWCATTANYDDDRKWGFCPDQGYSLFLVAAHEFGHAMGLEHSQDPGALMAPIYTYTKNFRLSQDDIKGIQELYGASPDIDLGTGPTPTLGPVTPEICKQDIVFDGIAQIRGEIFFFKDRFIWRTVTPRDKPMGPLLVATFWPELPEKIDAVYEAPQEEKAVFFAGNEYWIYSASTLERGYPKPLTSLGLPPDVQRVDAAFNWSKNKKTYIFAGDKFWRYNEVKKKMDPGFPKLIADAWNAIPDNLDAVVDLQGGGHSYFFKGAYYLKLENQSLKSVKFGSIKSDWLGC

| SMILES | Ratio IC50 [1] | IC50 [2] | IC50 [3] |
| --- | --- | --- | --- |
| N=C(NCCC[C@H](NC(=O)Cc1ccccc1)C(=O)NO)N[N+](=O)[O-] | 0.05 | – | – |
| NC(=N[N+](=O)[O-])NCCC[C@H](NC(=O)c1cccs1)C(=O)NO | – | 85.7 µM | 226 µM |
| N=C(NCCC[C@H](NC(=O)c1ccc(Br)c([N+](=O)[O-])c1)C(=O)NO)N[N+](=O)[O-] | 46.3 | – | – |
| Cc1ccc(S(=O)(=O)N[C@@H](CCCNC(N)=N[N+](=O)[O-])C(=O)NO)cc1 | – | 109 µM | 28.9 µM |
| COc1ccc(C(=O)N[C@@H](CCCNC(=N)N[N+](=O)[O-])C(=O)NO)cc1 | 5.4 | – | – |
| N=C(NCCC[C@H](NS(=O)(=O)c1ccccc1)C(=O)NO)N[N+](=O)[O-] | 1.7 | – | – |
| N=C(NCCC[C@H](NC(=O)c1cccc(Cl)c1)C(=O)NO)N[N+](=O)[O-] | 0.4 | 202 µM | 89.2 µM |
| N=C(NCCC[C@H](NC(=O)CCc1ccccc1)C(=O)NO)N[N+](=O)[O-] | 4.9 | 332 µM | 1640 µM |
| N=C(NCCC[C@H](NC(=O)c1ccc(Cl)cc1Cl)C(=O)NO)N[N+](=O)[O-] | 65.8 | 5.3 µM | 349 µM |
| N=C(NCCC[C@H](NC(=O)c1ccc(Cl)c(Cl)c1)C(=O)NO)N[N+](=O)[O-] | 5.8 | 33.5 µM | 194 µM |
| COc1ccc(C(=O)N[C@@H](CCCNC(N)=N[N+](=O)[O-])C(=O)NO)cc1OC | – | 26.9 µM | 346 µM |
| Cc1cccc(C(=O)N[C@@H](CCCNC(=N)N[N+](=O)[O-])C(=O)NO)c1 | 14.6 | 42.8 µM | 623 µM |
| N=C(NCCC[C@H](NC(=O)c1ccccc1Cl)C(=O)NO)N[N+](=O)[O-] | 7.3 | – | – |
| N=C(NCCC[C@H](NC(=O)/C=C/c1ccccc1)C(=O)NO)N[N+](=O)[O-] | 0.04 | 1010 µM | 36.7 µM |
| COc1ccc(C(=O)N[C@@H](CCCNC(N)=N[N+](=O)[O-])C(=O)NO)cc1 | – | 60.2 µM | 322 µM |
| NC(=N[N+](=O)[O-])NCCC[C@H](NC(=O)c1ccc(Br)cc1)C(=O)NO | – | 443 µM | 484 µM |
| N=C(NCCC[C@H](NC(=O)c1ccccc1I)C(=O)NO)N[N+](=O)[O-] | 8 | 21.9 µM | 176 µM |
| Cc1ccc(S(=O)(=O)N[C@@H](CCCNC(=N)N[N+](=O)[O-])C(=O)NO)cc1 | 0.3 | – | – |

| SMILES | Ratio IC50 [1] | IC50 [2] | IC50 [3] |
| --- | --- | --- | --- |
| NC(=N[N+](=O)[O-])NCCC[C@H](NC(=O)c1ccccc1Cl)C(=O)NO | – | 20.4 µM | 150 µM |
| N=C(NCCC[C@H](NC(=O)c1cccc([N+](=O)[O-])c1)C(=O)NO)N[N+](=O)[O-] | 2.3 | 43.4 µM | 102 µM |
| NC(=N[N+](=O)[O-])NCCC[C@H](NC(=O)Cc1ccccc1)C(=O)NO | – | 1660 µM | 8.7 µM |
| COc1cc(C(=O)N[C@@H](CCCNC(=N)N[N+](=O)[O-])C(=O)NO)cc(OC)c1OC | 0.2 | – | – |
| N=C(NCCC[C@H](NC(=O)c1cccs1)C(=O)NO)N[N+](=O)[O-] | 2.6 | – | – |
| Cc1ccccc1C(=O)N[C@@H](CCCNC(=N)N[N+](=O)[O-])C(=O)NO | 9.3 | 221 µM | 2070 µM |
| NC(=N[N+](=O)[O-])NCCC[C@H](NC(=O)c1ccc2ccccc2c1)C(=O)NO | – | 14.6 µM | 85.5 µM |
| N=C(NCCC[C@H](NC(=O)c1ccc(Br)cc1)C(=O)NO)N[N+](=O)[O-] | 1.1 | – | – |
| COc1cccc(C(=O)N[C@@H](CCCNC(=N)N[N+](=O)[O-])C(=O)NO)c1 | 9.1 | 16.5 µM | 151 µM |
| N=C(NCCC[C@H](NC(=O)c1ccc(Cl)cc1)C(=O)NO)N[N+](=O)[O-] | 1.1 | 215 µM | 238 µM |
| COc1cc(C(=O)N[C@@H](CCCNC(N)=N[N+](=O)[O-])C(=O)NO)cc(OC)c1OC | – | 271 µM | 41.1 µM |
| COc1ccc(C(=O)N[C@@H](CCCNC(=N)N[N+](=O)[O-])C(=O)NO)cc1OC | 12.8 | – | – |
| NC(=N[N+](=O)[O-])NCCC[C@H](NS(=O)(=O)c1ccccc1)C(=O)NO | – | 60.2 µM | 100 µM |
| N=C(NCCC[C@H](NC(=O)c1ccc([N+](=O)[O-])cc1)C(=O)NO)N[N+](=O)[O-] | 12.8 | 15.9 µM | 204 µM |
| N=C(NCCC[C@H](NC(=O)c1ccccc1)C(=O)NO)N[N+](=O)[O-] | 8.6 | 80.6 µM | 693 µM |
| NC(=N[N+](=O)[O-])NCCC[C@H](NC(=O)c1ccc(Br)c([N+](=O)[O-])c1)C(=O)NO | – | 5.1 µM | 236 µM |
| COc1ccccc1C(=O)N[C@@H](CCCNC(=N)N[N+](=O)[O-])C(=O)NO | 3.2 | 78.4 µM | 253 µM |
| N=C(NCCC[C@H](NC(=O)c1ccc2ccccc2c1)C(=O)NO)N[N+](=O)[O-] | 5.9 | – | – |
